Reference: ChEMBL document CHEMBL1158068, “Chaetocochins A-C, epipolythiodioxopiperazines from Chaetomium cochliodes” (2006)
≈ marks a conversion by molar mass, not a printed value.

Columns and labels:
Format in all cases: functional
[1] = Growth inhibition of human Lu-04 cells after 48 hrs by SRB assay; settings: Lu04, 48 h
Summary of the method: (§1)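 ATCC cancer lines (Bre-04 = MDA-MB-231, Lu-04 = NCI-H460, N-04 = SF-268), cultured per supplier instructions. Cells seeded in 96-well plates, incubated 16 h at 37 °C, then exposed to a range of compound concentrations for 48 h. Taxol served as positive control. Cytotoxicity read by colorimetric sulforhodamine B (SRB) chemosensitivity assay.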

[2] = Growth inhibition of human N-04 cells after 48 hrs by SRB assay; settings: N04, 48 h; summary of the method: as §1
[3] = Growth inhibition of human Bre-04 cells after 48 hrs by SRB assay; settings: Bre04, 48 h; summary of the method: as §1

SMILES	GI50 [1]	GI50 [2]	GI50 [3]
CS[C@]12COCN3c4ccccc4[C@]4(C[C@]5(SC)C(=O)N(C)[C@@](CO)(SC)C(=O)N5[C@@H]34)n3cc(c4ccccc43)C[C@](SC)(C(=O)N1C)N(C)C2=O [CHAETOCOCHIN A]	3.4 µg/mL (≈ 4.34 µM)	7 µg/mL (≈ 8.94 µM)	4.1 µg/mL (≈ 5.24 µM)
CS[C@@]1(CO)C(=O)N(C)[C@@](Cc2cn([C@]34C[C@@]56SS[C@@](CO)(C(=O)N5[C@H]3Nc3ccccc34)N(C)C6=O)c3ccccc23)(SC)C(=O)N1C [CHAETOCOCHIN C]	1.9 µg/mL (≈ 2.56 µM)	0.4 µg/mL (≈ 0.54 µM)	0.4 µg/mL (≈ 0.54 µM)
CC(=O)O[C@H]1C(=O)[C@@]2(C)[C@H]([C@H](OC(=O)c3ccccc3)[C@]3(O)C[C@H](OC(=O)[C@H](O)[C@@H](NC(=O)c4ccccc4)c4ccccc4)C(C)=C1C3(C)C)[C@]1(OC(C)=O)CO[C@@H]1C[C@@H]2O [PACLITAXEL]	0.03 µg/mL (≈ 0.0351 µM)	0.04 µg/mL (≈ 0.0468 µM)	0.04 µg/mL (≈ 0.0468 µM)
CS[C@@]1(CO)C(=O)N(C)[C@@](Cc2cn([C@]34C[C@]5(SC)C(=O)N(C)[C@@](CO)(SC)C(=O)N5[C@H]3Nc3ccccc34)c3ccccc23)(SC)C(=O)N1C	0.05 µg/mL (≈ 0.0648 µM)	0.2 µg/mL (≈ 0.259 µM)	0.06 µg/mL (≈ 0.0778 µM)
